Rad51 HR inh: blocks human Rad51 in homologous recombination. hRad51 DNA strand exchange, fluorescence dequenching. inhibition, % at 10 µM. 200,000 compounds, 0.085% hits;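 active = inhibition above 40% at the single screening dose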;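 note: 0% = DMSO control wells and 100% = blanks with heterologous ssDNA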
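System: human Rad51 nucleoprotein filaments preassembled on unlabelled ssDNA. Reagent: labelled 47-mer dsDNA for strand exchange. Schedule: 30-min compound preincubation and 15-min exchange, both room temperature. Measured by: FRET fluorescence dequenching, excitation 485 nm, emission 520 nm. Read-out: Fluorescence-based percent inhibition, control- and blank-normalised. Benchmarks: plate controls and plate blanks.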
KCC2 mod: modulators of human KCC2 chloride dependent transport | Q9H2X9 | KCC2 cells, thallium flux FluoZin-2 fluorescence | B-score of Tl+ flux slope (higher = more flux/activation; lower = inhibition) at 10 µM | 190,000 compounds, 2.2% hits | AID 1456;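 active = thallium flux slope and its plate-corrected score both differing from the plate sample mean at a set confidence after two filtering rounds, in either direction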;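 note: slope of fluorescence scaled to starting intensity during 10 to 20 s after thallium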
Autophagy mod: autophagy modulation, high-content screen. AID 463193. MEF GFP-LC3 puncta imaging; test concentration mostly 10 µM. calls only at 10 µM (by protocol). 190,000 compounds, 0.98% hits;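 active = percentage of spot-positive cells more than 3 SD above its plate mean, without a fluorescence outlier flag or 80% toxicity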;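 note: spot-positive cell cutoff set from DMSO-treated cells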
Ins promoter up: MIN6 insulin promoter up-regulation; MIN6 insulin promoter-GFP reporter, high-content imaging; hits give high values; z-score at 5 µM; 190,000 compounds, 0.3% hits;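 active = z-score above 3 at 5 µM with at least 500 cells counted in the well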
SKKanGAS inh: SKKanGAS growth inhibition. 300,000 compounds, 1.3% hits. AID 1662. S. pyogenes SKKanGAS, kanamycin growth, BacTiter-Glo, 6 h. inhibition, % at 7.5 µM;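 active = mean replicate score, as percent of positive control median, at least 50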;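 note: strain carries kanamycin resistance gene driven by streptokinase promoter and grows in 40 µg/ml kanamycin; loss of luminescence reflects streptokinase promoter inhibition or plain growth inhibition; 0% = median of DMSO wells and 100% = positive control at its reference dose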
WT yeast gro inh: growth inhibition of WT yeast, mitochondrial fusion screen. mitochondrial fusion phenotypic screen, WT strain. inhibition, % at 10 µM. 190,000 compounds, 2.1% hits. AID 1362; in the data active = inhibition above about 58%; tested in S. cerevisiae
Active calls of the source: *; i = inactive; · = no result given; + = active, no number. Hits are enriched below; roughly 4.2% of the tested compounds scored in any of these assays.

SMILES | Rad51 HR inh | KCC2 mod | Autophagy mod | Ins promoter up | SKKanGAS inh | WT yeast gro inh
COc1ccc(C(=O)C2CCCN(Cc3ccc4nonc4c3)C2)c(OC)c1 (centres undefined) | 14 | · | i | -0.1 | 4 | 12
CCNC(=S)N(CCc1c(C)[nH]c2ccc(Cl)cc12)Cc1ccco1 | -11 | -4.4 | i | -1.8 | -5 | 78*
COc1cc(OC)c(OC)cc1CNCCNC(=O)c1ccco1 | · | · | · | · | 1 | ·
FC(F)(F)c1cnc(Sc2nc3nccc(-c4ccc(Cl)cc4)n3n2)c(Cl)c1 | · | -0.29 | i | -0.87 | -8 | 96*
O=C(COC(=O)C1COc2ccccc2O1)NC(=O)Nc1ccc2c(c1)OCCO2 (centres undefined) | -1 | · | i | 0.12 | -5 | 99*
O=C(CN1C(=O)NC2(CCCCC2)C1=O)N1CCN(S(=O)(=O)/C=C/c2ccccc2)CC1 | · | · | · | · | 3 | ·
CCc1ccc(N=C2NC(=O)/C(=C/c3cc(OC)c(O)c(OC)c3)S2)cc1 | · | · | · | · | 59* | ·
Cc1ccc(S(=O)(=O)NCC(=O)N2CCN(S(=O)(=O)c3ccc(Cl)cc3)CC2)cc1C | · | · | · | · | -4 | ·
COc1cccc(-c2nc(N3CCCCC3C)c3ccccc3n2)c1O (centres undefined) | 1 | -2 | i | -3.1 | 76* | 64*
O=C(Nc1nc2ccccc2n1CCOc1ccc(Cl)cc1)c1ccco1 | 2 | · | i | 0.04 | 90* | 70*
CCOc1ccc(N=C2NC(=O)S/C2=C\c2ccc(Cl)cc2)cc1 | -7 | · | i | -1.2 | 4 | -2
CCOc1ccc(S(=O)(=O)N2CCC(C(=O)NC3CC3)CC2)cc1Cl | · | · | · | · | 1 | ·
CC1CCN(c2ccccc2NC(=O)c2ccc(F)cc2)CC1 | -6 | · | i | 1.1 | 21 | 72*
Cc1cc(C)c(CSc2ncnc3nc[nH]c23)c(C)c1 | 3 | -0.52 | i | -0.46 | 0 | 69*
Cc1cc(NCCCn2ccnc2)n2ncc(-c3ccc(Cl)cc3)c2n1 | 1 | 0.9 | i | · | -3 | 64*
Cn1c(CNC(=O)OC(C)(C)C)nnc1SCC(=O)N1CCOCC1 | -6 | 0.07 | · | -0.27 | 1 | ·
CC(C)CCNC(=O)CN(CC1CCCO1)C(=O)CCC(=O)Nc1ccccn1 (centres undefined) | -3 | 0.088 | i | -0.57 | -4 | 70*
O=C(NCc1nc2ccccc2[nH]1)c1ccc(Cl)c(S(=O)(=O)N2CCCC2)c1 | -6 | 0.71 | i | 0.12 | 5 | -1
COc1ccc(CNC(=O)c2ccccc2NC(=O)C2=CSCCO2)c(OC)c1 | · | · | · | · | -4 | ·
Cc1ccc2cc3c(N)c(C(=O)Nc4c(C)[nH]c(=O)[nH]c4=O)sc3nc2c1 | -25 | -0.48 | + | · | -3 | 11
NC(=S)N=Nc1c(O)n(Cc2ccc(Br)cc2)c2ccccc12 | 4 | 3.4 | i | -0.11 | 61* | -9
C=CCn1c(O)c(N=NC(=O)C(O)c2ccccc2)c2ccccc21 (centres undefined) | · | 0.02 | · | 0.06 | -4 | ·
CCC(CO)NC(=O)c1ccccc1C(F)(F)F (centres undefined) | -26 | 0.94 | · | 0.41 | 2 | ·
O=C(NC(=S)N1CCN(c2ccc([N+](=O)[O-])cc2)CC1)c1ccc(F)cc1 | 1 | 25* | i | 1.1 | 44 | -2
Cc1ccc(C)c(NC(=S)Nc2cccc3cnccc23)c1 | -18 | -0.66 | i | -0.84 | 12 | 62*
SMILES | Rad51 HR inh | KCC2 mod | Autophagy mod | Ins promoter up | SKKanGAS inh | WT yeast gro inh
Cc1[nH]n(-c2ccc(F)cc2)c(=O)c1/C=N/c1sc2c(c1C#N)CCCC2 | -5 | · | i | 0.24 | 18 | 18
Cn1c(Oc2ccc3c(c2)OCO3)nc2c1c(=O)n(Cc1ccccc1)c(=O)n2C | 6 | -0.71 | i | -0.36 | 4 | 98*
CCCNC(=O)C(=O)NCCC1=CCCCC1 | 8 | -0.11 | i | 0.04 | 0 | -2
CC(=O)NC[C@H]1CN(c2ccc(N3CCOCC3)c(F)c2)C(=O)O1 | -3 | -0.23 | · | -2.5 | 107* | 48
Nc1nc(-c2ccc3c(c2)CCCC3)cs1 | -3 | -1.3 | i | -1.4 | · | 81*
C=C(C)COc1ccc(-c2ncncc2Oc2ccc(OC)cc2)c(O)c1 | -3 | · | i | 0.73 | 55* | 44
COC(=O)c1cn(Cc2ccccn2)c(=O)c2ccccc12 | -7 | -0.2 | i | -0.28 | 6 | -12
Cc1ccc(-n2c(=O)c3sccc3n(CC(=O)NCc3ccco3)c2=O)cc1 | 4 | -2.2 | i | 1.2 | -10 | -11
CCOc1ccc2nc(C)cc(Nc3cccc([N+](=O)[O-])c3)c2c1 | 7 | 0.25 | + | -3.4 | 2 | 1
CNC(=O)COc1coc(CN2CCN(c3cccc(Cl)c3)CC2)cc1=O | · | · | · | · | -8 | ·
O=C(Nc1ccc2nc(SCc3ccc(Cl)cc3)sc2c1)c1ccccc1C(=O)N1CCOCC1 | 1 | · | + | -0.87 | 18 | 57
CCC(=O)N1N=C(c2ccccc2)CC1c1ccccc1 (centres undefined) | · | · | · | · | -2 | ·
CCn1c(SCc2nc3ccccc3[nH]2)nnc1-c1cccs1 | -3 | · | + | 1.8 | 0 | -8
CCOC(=O)c1c(CSc2cccs2)n(C)c2cc(Br)c(O)c(CN(C)C)c12 | 0 | -1 | i | -1.6 | 15 | 25
O=C(Nc1nncs1)c1cc2c(s1)CCC2 | -5 | -0.032 | i | -0.2 | -2 | -16
O=S1(=O)C=C(Sc2nc3ccccc3s2)c2ccccc21 | 7 | 3.6 | + | -0.19 | -11 | 16
CCc1ccc(CN(C)Cc2nc(-c3cccc(Cl)c3)no2)nc1 | 6 | -2.2 | i | 0.21 | 62* | 18
COc1ccc(N(Cc2ccccc2)S(=O)(=O)c2cccc(C(=O)NC3=NCCS3)c2)cc1 | 6 | -0.46 | i | -0.37 | 11 | 44
CC(C)Cn1c(=O)c(C(=O)Nc2ccncc2)c(O)c2ccccc21 | · | · | · | · | 96* | ·
CC(=O)N1c2ccc(S(=O)(=O)N3CCC(C(=O)NCCc4ccc(Cl)cc4)CC3)cc2CC1C (centres undefined) | · | · | · | · | -6 | ·
O=C(Nc1nccs1)c1cc2c(s1)CCCCC2 | -4 | -2.8 | i | 0.36 | 77* | 55
COC(=O)c1ccc(NC(=S)NC(=O)c2cc(-c3ccccc3)nc3ccccc23)cc1 | · | 6* | i | 0.55 | 8 | 4
C/C(=N/Nc1cc(-c2ccccc2)nc(-c2ccccc2)n1)c1ccc(O)cc1 | 2 | -0.051 | i | -0.44 | 99* | 98*
C/C(=N\NC(=O)c1ccoc1C)c1cccc2ccccc12 | · | · | · | · | 1 | ·
COc1cc([N+](=O)[O-])cc(/C=N/NC(=O)C(C)Nc2cccc(C)c2)c1O (centres undefined) | -3 | -2.1 | i | -0.23 | 59* | -24
COc1ccc(/C=C/C(=O)NC(=S)NNC(=O)Cc2cccs2)cc1 | · | 1.8 | i | 0.74 | 109* | 9
CC(/C=N/n1c(-c2ccc(C)cc2)n[nH]c1=S)=C\c1ccco1 | -8 | 1.4 | i | -0.37 | 18 | 8
CC(C)(C)c1cc(NCCCn2ccnc2)n2ncc(-c3ccccc3)c2n1 | 16 | 0.74 | · | -1.3 | 40 | ·
Cc1ccc(OCCn2c(NC(=O)c3ccco3)nc3ccccc32)cc1 | 9 | 2.1 | i | 0.52 | 66* | -2
